Laboratory results reported in ChEMBL document CHEMBL3603779, “Identification and Optimization of Benzimidazole Sulfonamides as Orally Bioavailable Sphingosine 1-Phosphate Receptor 1 Antagonists with in Vivo Activity” (J Med Chem, 2015).
Active and inactive are the calls of the source. No cut-off for these calls is given here.

Tests used:
[1] = Intrinsic clearance in human liver microsomes pre-incubated at 37 degC for 5 mins before NADPH addition by LCMS/MS method; assay type: ADME; conditions: read-out: CLH
[2] = target: T1, Sphingosine 1-phosphate receptor 1 (Homo sapiens, UniProt P21453); assay: Antagonist activity against human S1P1 receptor expressed in human U2OS cells co-expressing GFP assessed as inhibition of S1P-induced receptor translocation; assay type: cell-based
In short: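 Cellular S1P1 translocation (internalization) assay with antagonist; EC50 reported as mean of at least three separate determinations ± standard deviation.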

Cytochrome P450 3A4 [3] = target: T2, Cytochrome P450 3A4 (Homo sapiens, UniProt P08684); assay: Induction of CYP3A4 activation in human hepatocytes at 10 uM incubated for 48 hrs using testosterone substrate relative to rifampicin; assay type: ADME, cell-based, Hepatocyte
In short: (§1)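 Human hepatocyte CYP3A induction, testosterone probe with 6-β-hydroxytestosterone as marker; activity expressed as % of the rifampicin response; hepatocytes from two donors tested.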

Cytochrome P450 3A5 [4] = target: T3, Cytochrome P450 3A5 (Homo sapiens, UniProt P20815); assay: Induction of CYP3A5 activation in human hepatocytes at 10 uM incubated for 48 hrs using testosterone substrate relative to rifampicin; assay type: ADME, cell-based, Hepatocyte; in short: as §1
[5] = Lipophilicity, log D of the compound at pH 7.4; assay type: physicochemical; conditions: buffer
[6] = target: T4, Nuclear receptor subfamily 1 group I member 2 (Homo sapiens, UniProt O75469); assay: Activation of human PXR expressed in human HepG2 cells co-expressing CYP3A4 assessed as CYP3A4 activation at 10 uM by luciferase reporter gene assay relative to rifampicin; assay type: ADME, cell-based; conditions: hepg2, 10 µM
T4 sequence (O75469 whole entry): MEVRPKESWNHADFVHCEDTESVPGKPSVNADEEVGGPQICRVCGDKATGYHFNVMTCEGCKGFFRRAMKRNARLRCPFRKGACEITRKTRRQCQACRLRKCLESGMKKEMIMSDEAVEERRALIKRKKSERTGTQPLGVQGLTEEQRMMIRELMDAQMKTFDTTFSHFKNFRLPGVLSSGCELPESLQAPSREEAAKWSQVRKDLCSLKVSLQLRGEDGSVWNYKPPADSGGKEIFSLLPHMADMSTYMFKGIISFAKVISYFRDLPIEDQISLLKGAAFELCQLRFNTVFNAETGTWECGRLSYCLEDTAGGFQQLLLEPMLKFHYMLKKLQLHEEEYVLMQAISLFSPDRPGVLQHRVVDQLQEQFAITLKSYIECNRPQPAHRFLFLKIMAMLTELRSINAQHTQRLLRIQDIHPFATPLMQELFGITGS
In short: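 Single-concentration PXR reporter gene screen, compound at 10 μM; activation expressed as a percentage of the response to rifampicin, also at 10 μM.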

[7] = target: Sphingosine 1-phosphate receptor 3 (Homo sapiens) (UniProt Q99500); assay: Antagonist activity against S1P3 receptor (unknown origin)
[8] = target: Sphingosine 1-phosphate receptor 1 (Mus musculus) (UniProt O08530); assay: Antagonist activity against mouse S1P1 receptor expressed in human U2OS cells co-expressing GFP assessed as inhibition of S1P-induced receptor translocation; assay type: cell-based
Cytochrome P450 2C19 = Cytochrome P450 2C19 (Homo sapiens, UniProt P33261); assay: Inhibition of CYP2C19 in human liver microsomes incubated for 5 mins in presence of NADPH and specific substrates by LC/MS/MS method; assay type: ADME
[9] = target: T1, Sphingosine 1-phosphate receptor 1; assay: Antagonist activity against S1P1 receptor (unknown origin) expressed in human U2OS cells co-expressing GFP assessed as reduction in maximal amount of S1P-induced receptor translocation; assay type: cell-based
In short: (§2)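 S1P concentration-response curves for receptor internalization run at a series of fixed antagonist concentrations, giving both curve shift and maximal internalization.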

[10] = Oral bioavailability in Han Wistar rat at 5 to 10 mg/kg by LC-MS/MS method; assay type: ADME, organism-based; conditions: in vivo
[11] = target: T1, Sphingosine 1-phosphate receptor 1; assay: Antagonist activity against S1P1 receptor (unknown origin) expressed in human U2OS cells co-expressing GFP assessed as right-ward shift of S1P-induced response; assay type: cell-based; in short: as §2
Cytochrome P450 3A5 [12] = target: T3, Cytochrome P450 3A5; assay: Inhibition of CYP3A5 in human liver microsomes incubated for 5 mins in presence of NADPH and specific substrates by LC/MS/MS method; assay type: ADME
Cytochrome P450 3A4 [13] = target: T2, Cytochrome P450 3A4; assay: Inhibition of CYP3A4 in human liver microsomes incubated for 5 mins in presence of NADPH and specific substrates by LC/MS/MS method; assay type: ADME
Cytochrome P450 2D6 = Cytochrome P450 2D6 (Homo sapiens, UniProt P10635); assay: Inhibition of CYP2D6 in human liver microsomes incubated for 5 mins in presence of NADPH and specific substrates by LC/MS/MS method; assay type: ADME
Sequence of Cytochrome P450 2D6 (P10635 whole entry): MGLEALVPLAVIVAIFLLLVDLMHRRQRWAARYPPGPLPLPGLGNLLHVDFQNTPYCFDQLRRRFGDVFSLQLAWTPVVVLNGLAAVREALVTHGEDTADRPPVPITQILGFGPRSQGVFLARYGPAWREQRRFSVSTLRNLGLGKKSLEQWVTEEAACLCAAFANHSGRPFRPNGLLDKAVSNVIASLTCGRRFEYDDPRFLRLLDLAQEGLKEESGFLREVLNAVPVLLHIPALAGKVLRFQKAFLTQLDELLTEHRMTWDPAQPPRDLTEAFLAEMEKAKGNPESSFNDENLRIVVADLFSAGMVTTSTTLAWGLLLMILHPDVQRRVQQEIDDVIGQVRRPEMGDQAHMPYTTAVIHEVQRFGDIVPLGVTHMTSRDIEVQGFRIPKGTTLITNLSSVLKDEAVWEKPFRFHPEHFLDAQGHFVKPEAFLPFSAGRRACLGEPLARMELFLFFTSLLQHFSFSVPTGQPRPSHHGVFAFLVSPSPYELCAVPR

T3 sequence (P20815 whole entry): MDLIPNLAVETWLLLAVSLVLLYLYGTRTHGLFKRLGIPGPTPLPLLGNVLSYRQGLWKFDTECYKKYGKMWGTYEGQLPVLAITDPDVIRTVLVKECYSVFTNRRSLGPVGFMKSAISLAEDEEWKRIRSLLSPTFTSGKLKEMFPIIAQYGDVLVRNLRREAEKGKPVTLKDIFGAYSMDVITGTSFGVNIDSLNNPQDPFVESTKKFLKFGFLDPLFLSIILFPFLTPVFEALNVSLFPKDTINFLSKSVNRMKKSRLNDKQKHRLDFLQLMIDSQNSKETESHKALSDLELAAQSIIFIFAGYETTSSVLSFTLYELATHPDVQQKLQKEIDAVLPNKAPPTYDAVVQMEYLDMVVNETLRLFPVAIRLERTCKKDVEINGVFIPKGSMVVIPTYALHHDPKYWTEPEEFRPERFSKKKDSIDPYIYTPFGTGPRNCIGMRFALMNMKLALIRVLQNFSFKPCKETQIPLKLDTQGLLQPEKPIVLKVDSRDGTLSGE
T1 sequence (P21453 whole entry): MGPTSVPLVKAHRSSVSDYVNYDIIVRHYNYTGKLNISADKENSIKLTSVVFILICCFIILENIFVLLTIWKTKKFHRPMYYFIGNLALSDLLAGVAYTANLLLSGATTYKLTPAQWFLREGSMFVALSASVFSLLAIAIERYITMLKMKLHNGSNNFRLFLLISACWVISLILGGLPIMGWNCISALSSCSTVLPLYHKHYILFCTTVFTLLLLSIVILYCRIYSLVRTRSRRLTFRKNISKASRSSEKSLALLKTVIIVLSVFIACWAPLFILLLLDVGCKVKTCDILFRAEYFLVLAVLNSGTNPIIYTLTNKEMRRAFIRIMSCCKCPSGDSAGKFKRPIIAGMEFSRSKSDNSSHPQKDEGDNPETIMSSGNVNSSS
T2 sequence (P08684 whole entry): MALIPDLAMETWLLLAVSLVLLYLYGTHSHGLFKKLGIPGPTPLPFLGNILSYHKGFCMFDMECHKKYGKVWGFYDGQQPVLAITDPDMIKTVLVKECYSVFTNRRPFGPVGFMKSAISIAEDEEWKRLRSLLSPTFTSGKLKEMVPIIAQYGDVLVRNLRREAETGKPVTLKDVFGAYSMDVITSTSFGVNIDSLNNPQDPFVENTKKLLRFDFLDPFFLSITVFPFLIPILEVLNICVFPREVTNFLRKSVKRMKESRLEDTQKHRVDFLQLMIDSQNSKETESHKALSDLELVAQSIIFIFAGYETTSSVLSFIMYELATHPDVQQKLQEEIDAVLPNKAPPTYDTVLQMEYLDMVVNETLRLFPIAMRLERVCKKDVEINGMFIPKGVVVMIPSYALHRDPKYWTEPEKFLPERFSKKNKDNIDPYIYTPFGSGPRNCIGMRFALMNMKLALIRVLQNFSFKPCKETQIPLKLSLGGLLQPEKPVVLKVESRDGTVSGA
Sequence of Cytochrome P450 2C19 (P33261 whole entry): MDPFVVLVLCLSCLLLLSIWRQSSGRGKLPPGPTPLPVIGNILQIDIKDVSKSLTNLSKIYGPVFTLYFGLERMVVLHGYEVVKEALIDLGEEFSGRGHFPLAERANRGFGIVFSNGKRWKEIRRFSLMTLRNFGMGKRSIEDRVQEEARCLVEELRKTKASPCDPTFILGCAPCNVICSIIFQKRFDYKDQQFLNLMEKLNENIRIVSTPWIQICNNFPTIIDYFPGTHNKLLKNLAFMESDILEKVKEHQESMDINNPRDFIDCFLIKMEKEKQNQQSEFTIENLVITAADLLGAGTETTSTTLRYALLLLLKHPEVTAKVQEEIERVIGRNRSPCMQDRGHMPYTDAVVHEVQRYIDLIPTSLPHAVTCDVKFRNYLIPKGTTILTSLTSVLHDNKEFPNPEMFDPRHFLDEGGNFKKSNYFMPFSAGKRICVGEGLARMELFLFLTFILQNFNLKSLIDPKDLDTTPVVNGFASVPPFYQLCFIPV
Sequence of Sphingosine 1-phosphate receptor 3 (Homo sapiens) (Q99500 whole entry): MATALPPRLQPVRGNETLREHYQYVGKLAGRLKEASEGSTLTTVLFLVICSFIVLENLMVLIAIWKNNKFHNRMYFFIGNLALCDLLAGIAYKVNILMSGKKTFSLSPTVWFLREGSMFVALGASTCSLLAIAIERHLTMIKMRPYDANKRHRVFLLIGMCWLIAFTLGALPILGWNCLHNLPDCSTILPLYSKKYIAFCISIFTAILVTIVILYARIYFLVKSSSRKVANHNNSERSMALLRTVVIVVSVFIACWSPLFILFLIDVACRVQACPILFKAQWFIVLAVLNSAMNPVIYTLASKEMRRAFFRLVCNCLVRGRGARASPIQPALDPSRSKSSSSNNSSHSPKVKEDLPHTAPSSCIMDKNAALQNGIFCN
Sequence of Sphingosine 1-phosphate receptor 1 (Mus musculus) (O08530 whole entry): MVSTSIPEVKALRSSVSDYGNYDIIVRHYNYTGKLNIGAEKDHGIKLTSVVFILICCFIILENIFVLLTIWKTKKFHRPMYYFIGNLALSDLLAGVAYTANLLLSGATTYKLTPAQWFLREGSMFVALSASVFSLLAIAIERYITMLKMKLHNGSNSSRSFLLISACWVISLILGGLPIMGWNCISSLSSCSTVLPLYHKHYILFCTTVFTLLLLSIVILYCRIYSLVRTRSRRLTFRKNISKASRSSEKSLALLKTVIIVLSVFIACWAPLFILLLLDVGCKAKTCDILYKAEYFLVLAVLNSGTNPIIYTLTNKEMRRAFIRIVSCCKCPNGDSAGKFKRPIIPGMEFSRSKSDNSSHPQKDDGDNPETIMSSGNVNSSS

Structure (SMILES) | microsomal CLint [1] | EC50 [2] | further results
CCn1c([C@@H](C)NS(=O)(=O)c2ccc(Cl)cc2)nc2ccc(CO)cc21 | 84 µL/min/mg | 0.005 µM | 
CCn1c([C@@H](C)NS(=O)(=O)c2ccc(Cl)cc2)nc2cc(N3CCOCC3)ccc21 | 45 µL/min/mg | 2.42 µM | 
CCn1c([C@@H](C)NS(=O)(=O)C2CCCC2)nc2ccc(C(F)(F)F)cc21 |  | 1.8 µM | 
CCn1c(C(C)NS(=O)(=O)c2ccc(Cl)cc2)nc2cccnc21 (centres undefined) | 94 µL/min/mg | 2.34 µM | 
CCCn1cc(S(=O)(=O)N[C@H](C)c2nc3ccc(C(F)(F)F)cc3n2CC)c(C)n1 | > 100 µL/min/mg | 0.42 µM | 
CCn1c([C@@H](C)NS(=O)(=O)c2ccc(C#N)cc2)nc2cnc(C(F)(F)F)cc21 |  | 0.003 µM | Activity (Cytochrome P450 3A4 [3]): < 40%; Activity (Cytochrome P450 3A5 [4]): < 40%; logD [5]: 1.6; Activity [6]: 32%
CCn1c([C@@H](C)NS(=O)(=O)c2ccc(C#N)cc2)nc2cnc(C3CC3)cc21 |  | 0.006 µM | Activity (Cytochrome P450 3A4 [3]): < 40%; Activity (Cytochrome P450 3A5 [4]): < 40%; logD [5]: 1.9; Activity [6]: 27%
CCn1c([C@@H](C)NS(=O)(=O)c2ccc(Cl)cc2)nc2cc(C#N)ccc21 | 71 µL/min/mg | 0.13 µM | 
CCn1c([C@@H](C)NS(=O)(=O)c2cn(C)c(C)n2)nc2ccc(C(F)(F)F)cc21 | 43 µL/min/mg | 4 µM | 
CCn1c([C@@H](C)NS(=O)(=O)c2ccccn2)nc2ccc(C(F)(F)F)cc21 | < 3 µL/min/mg | 9.2 µM | 
CCn1c([C@@H](C)NS(=O)(=O)c2ccc(C#N)nc2)nc2cnc(OC)cc21 |  | 0.028 µM | Activity (Cytochrome P450 3A4 [3]): < 40%; Activity (Cytochrome P450 3A5 [4]): < 40%; logD [5]: 1; Activity [6]: 11%
CCn1c([C@@H](C)NS(=O)(=O)c2cnn(C(C)C)c2C)nc2ccc(C(F)(F)F)cc21 | > 100 µL/min/mg | 1.1 µM | 
CCn1c([C@@H](C)NS(=O)(=O)c2c(F)cc(F)cc2F)nc2ccc(C(F)(F)F)cc21 | 19 µL/min/mg | 0.24 µM | 
CCn1c([C@@H](C)NS(=O)(=O)c2cnc(NC(C)=O)s2)nc2ccc(C(F)(F)F)cc21 | 15 µL/min/mg | 2.2 µM | 
CCn1c([C@@H](C)NS(=O)(=O)c2ccccc2)nc2ccc(C(F)(F)F)cc21 | 14 µL/min/mg | 0.008 µM | 
CCn1c([C@@H](C)NS(=O)(=O)c2cnc(C)n2C)nc2ccc(C(F)(F)F)cc21 | 58 µL/min/mg | 0.65 µM | 
CCn1c(C(C)NS(=O)(=O)c2ccc(Cl)cc2)nc2ccncc21 (centres undefined) | 93 µL/min/mg | 1.17 µM | 
CCc1nnc([C@@H](C)NS(=O)(=O)c2ccc(Cl)cc2)n1CC |  |  | inhibition [7]: inactive
CCn1c([C@@H](C)NS(=O)(=O)c2ccc(F)cc2)nc2ccc(C(F)(F)F)cc21 | 26 µL/min/mg | 0.007 µM | inhibition [8]: Active
CCn1c([C@@H](C)NS(=O)(=O)c2cccc(Cl)c2)nc2ccc(C(F)(F)F)cc21 | > 100 µL/min/mg | 0.027 µM | 
CCn1c([C@@H](C)NS(=O)(=O)c2cccc(C#N)c2)nc2ccc(C(F)(F)F)cc21 | > 100 µL/min/mg | 0.057 µM | 
CCn1ncc(S(=O)(=O)N[C@H](C)c2nc3ccc(C(F)(F)F)cc3n2CC)c1C | > 100 µL/min/mg | 0.43 µM | 

Structure (SMILES) | microsomal CLint [1] | EC50 [2] | further results
CCn1c([C@@H](C)NS(=O)(=O)c2cn(C)nc2C)nc2ccc(C(F)(F)F)cc21 | 28 µL/min/mg | 1 µM | 
CCn1c([C@@H](C)NS(=O)(=O)c2ccc(Cl)cc2)nc2cc(C(N)=O)ccc21 | < 5 µL/min/mg | 0.19 µM | 
CCn1c([C@@H](C)NS(=O)(=O)c2ccncc2)nc2ccc(C(F)(F)F)cc21 | 45 µL/min/mg | 0.026 µM | IC50 (Cytochrome P450 2C19): 0.04 µM
CCn1c([C@@H](C)NS(=O)(=O)c2ccc(C#N)cc2)nc2cnc(OC)cc21 |  | 0.009 µM | Activity (Cytochrome P450 3A4 [3]): < 40%; Activity (Cytochrome P450 3A5 [4]): < 40%; logD [5]: 1.4; Activity [6]: 18%
CCn1c([C@@H](C)NS(=O)(=O)c2ccc(Cl)cc2)nc2ccc(OC)cc21 | > 100 µL/min/mg | 0.009 µM | 
CCn1c([C@@H](C)NS(=O)(=O)c2ccc(Cl)cc2)nc2ccccc21 | > 100 µL/min/mg | 0.05 µM | inhibition [9]: Active; bioavailability [10]: 5%; inhibition [11]: Active
CCn1c([C@@H](C)NS(=O)(=O)c2ccc(Cl)cc2)nc2cc(F)c(Cl)cc21 | > 100 µL/min/mg | 0.001 µM | 
CCn1c([C@@H](C)NS(=O)(=O)C2CC2)nc2ccc(C(F)(F)F)cc21 | < 3 µL/min/mg | 9 µM | 
CCn1cc(S(=O)(=O)N[C@H](C)c2nc3ccc(C(F)(F)F)cc3n2CC)cn1 | 95 µL/min/mg | 0.59 µM | 
CCn1c([C@@H](C)NS(=O)(=O)c2ccc(Cl)cc2)nc2cccc(Cl)c21 | > 100 µL/min/mg | 0.8 µM | 
CCn1c([C@@H](C)NS(=O)(=O)c2ccc(Cl)cc2)nc2ccc(S(C)(=O)=O)cc21 | < 5 µL/min/mg | 1.84 µM | 
CCn1c([C@@H](C)NS(=O)(=O)c2ccc(Cl)cc2)nc2ccc(CN(C)C)cc21 | 30 µL/min/mg | 23.5 µM | 
CCn1c([C@@H](C)NS(=O)(=O)c2ccc(Cl)cc2)nc2cc(CO)ccc21 | 88 µL/min/mg | 0.18 µM | 
CCn1c(C(C)NS(=O)(=O)c2ccc(Cl)cc2)nc2ncccc21 (centres undefined) | 15 µL/min/mg | 0.31 µM | 
CCn1c([C@@H](C)NS(=O)(=O)c2ccc(C)cc2)nc2ccc(C(F)(F)F)cc21 | > 100 µL/min/mg | 0.024 µM | 
CCn1c([C@@H](C)NS(=O)(=O)c2ccc(C#N)cc2)nc2cnccc21 |  | 0.034 µM | Activity (Cytochrome P450 3A4 [3]): < 40%; Activity (Cytochrome P450 3A5 [4]): < 40%; Activity [6]: 14%
CCn1c([C@@H](C)NS(=O)(=O)c2ccc(CC(C)C)cc2)nc2ccc(C(F)(F)F)cc21 | > 100 µL/min/mg | 1.8 µM | 
CCn1c([C@@H](C)NS(=O)(=O)c2cccnc2)nc2ccc(C(F)(F)F)cc21 | > 100 µL/min/mg | 0.03 µM | IC50 (Cytochrome P450 3A5 [12]): 0.83 µM; IC50 (Cytochrome P450 3A4 [13]): 0.83 µM
CCn1c([C@@H](C)NS(=O)(=O)c2ccc(C#N)cc2)nc2ccc(C(F)(F)F)cc21 | 34 µL/min/mg | 0.012 µM | 
CCCn1ncc(S(=O)(=O)N[C@H](C)c2nc3ccc(C(F)(F)F)cc3n2CC)c1C | > 100 µL/min/mg | 0.8 µM | 
CCn1c(C(C)NS(=O)(=O)c2ccc(Cl)cc2)nc2cnccc21 (centres undefined) | 35 µL/min/mg | 0.21 µM | IC50 (Cytochrome P450 2D6): 0.23 µM; IC50 (Cytochrome P450 2C19): 0.91 µM
CCn1c([C@@H](C)NS(=O)(=O)c2ccc(NC(C)=O)c(C)c2)nc2ccc(C(F)(F)F)cc21 | > 100 µL/min/mg | 12.4 µM | 
